# Experimental data from the RNAGym collection of RNA variant scans (doi:10.1126/science.aae0568).
# This sample holds only a part of the variants without activity.
# B1: tRNA (parent)
# chain: GUUCCGUUGGCGUAAUGGUAACGCGUCUCCCUCCUAAGGAGAAGACUGCGGGUUCGAGUCCCGUACGGAACG
# Variants of: B1
# Experiment: yeast fitness relative to wild type (ratio to wild type); higher = fitter; tRNA-Arg(CCU), competitive growth, 37 C, YPD
# How it was run: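 The tRNA-Arg(CCU) gene variants were made by chemical synthesis with a 3% per-site mutation rate at 69 sites and inserted at the native genomic locus of Saccharomyces cerevisiae. After pooling, the strains were competed in YPD at 37°C for 24 hours in six parallel replicates. Gene amplicons from the start population and each end population were read by 100-nucleotide paired-end sequencing, and Darwinian fitness relative to wild type was taken from genotype frequency changes. Genotypes needed ≥ 100 starting reads, and estimates < 0.5 were set to 0.5.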
row,Variant,yeast fitness
1,GUUCCGUUGGCGUAAUGGUAACGCGUCUCCUUCCUAAGGAGAAGAAUGCGGGUUCGUGUUCCGUACGGAACG [C31U C46A A57U C60U],≤ 0.5
2,GUUCCGUUGGCGUAAUGGUAACGCGUCUCCUUCCUAAGGAGAAGACUGCGGGUUCGAGUCCUAUACGGAACG [C31U C62U G63A],0.617
3,GUUCCGUUGGCGUAAUGGUAACGCGUCUCCUUCUUAAAGAGAACACUGCGGGUUCGAGUCCCGUACGGAACG [C31U C34U G38A G44C],≤ 0.5
4,GUUCCGUUGGCGUAAUGGUAACGCGUCUCCUUCCUAAGGAGAAGCCUGCGGGUUCGAGUCGCGUCCGGAACG [C31U A45C C61G A65C],≤ 0.5
5,GUUCCGUUGGCGUAAUGGUAACGCGUCUCCGUCCUAAGGAGAAGACUGCGGGUUCGAGUCCCCUCCGGAACG [C31G G63C A65C],≤ 0.5
6,GUUCCGUUGGCGUAAUGGUAACGCGUCUCCGUCUUAAGGCAAAGACUGCGGGUUCGAGUCCCGUACGGAACG [C31G C34U A40C G41A],≤ 0.5
7,GUUCCGUUGGCGUAAUGGUAACGCGUCUCCGUCGUAAGGAGAAGUCUGCGGGUUCGAGUCCCCUACGGAACG [C31G C34G A45U G63C],≤ 0.5
8,GUUCCGUUGGCGUAAUGGUAACGCGUCUCCGUCCUAAGGAGAACACUGCGGCUUCGAGUGCCGUACGGAACG [C31G G44C G52C C60G],≤ 0.5
9,GUUCCGUUGGCGUAAUGGUAACGCGUCUCCGUCCUAACGAGAUGACUGCGGGUUCGAGUCCCGUACGGAACG [C31G G38C A43U],0.538
10,GUUCCGUUGGCGUAAUGGUAACGCGUCUCCUUCCUAAGGAGACGACUGCGGGUUCGAGUCCCGUACGGCACG [C31U A43C A69C],0.902
11,GUUCCGUUGGCGUAAUGGUAACGCGUCUCCGUCCUAAGGAGAAGACUGCGGGUUCGAGUCCCGCACAGAACG [C31G U64C G67A],≤ 0.5
12,GUUCCGUUGGCGUAAUGGUAACGCGUCUCCGUCCUAAGGAGAAGACUGCGGGCUCGAGUCCCGUACGGAACG [C31G U53C],0.662
13,GUUCCGUUGGCGUAAUGGUAACGCGUCUCCUUCCUAAGGAGAAGACUGCGGGUUCGAGUCUCGUACGGAUCG [C31U C61U A70U],0.696
14,GUUCCGUUGGCGUAAUGGUAACGCGUCUCCUUCCUAAGGAGAAGACUGCGGGUUCGGGUCCCGUAUGGAACG [C31U A57G C66U],0.583
15,GUUCCGUUGGCGUAAUGGUAACGCGUCUCCGUCCUAAGGAGAAGACUGCGGGUUCGUCUCCCGUACGGAACG [C31G A57U G58C],≤ 0.5
16,GUUCCGUUGGCGUAAUGGUAACGCGUCUCCUUCCUAAGGAGAAGACUGCGGGUUCGAGUUCCGUACAGUACG [C31U C60U G67A A69U],≤ 0.5
17,GUUCCGUUGGCGUAAUGGUAACGCGUCUCCUUCCUACGGAGAAGACUGCGGGUUCGAGUCCCGUACGGAACG [C31U A37C],0.761
18,GUUCCGUUGGCGUAAUGGUAACGCGUCUCCUUCCUAAGGCGAAGACUGCGGGUUCCAGUCCCGUACGGAACG [C31U A40C G56C],≤ 0.5
19,GUUCCGUUGGCGUAAUGGUAACGCGUCUCCGUCCUAAAGAGAAGACUGCGGAUUCGAGUCACAUACGGAACG [C31G G38A G52A C61A G63A],≤ 0.5

row,Variant,yeast fitness
1,GUUCCGUUGGCGUAAUGGUAACGCGUCUCCUUCCUAAGGAGAAGACUGCGGGUUGGAGUCCUGUACGGAACG [C31U C55G C62U],≤ 0.5
2,GUUCCGUUGGCGUAAUGGUAACGCGUCUCCGUCCUAAGGAGAAGACUGCGGGUUCGAGUCCCGUAUGGAACG [C31G C66U],0.867
3,GUUCCGUUGGCGUAAUGGUAACGCGUCUCCUUCCUAAGGACACGACUGCGGGUUCGAGUGCCGUACGGAACG [C31U G41C A43C C60G],≤ 0.5
4,GUUCCGUUGGCGUAAUGGUAACGCGUCUCCGUCCUAAGGAGAAGACUGCGGGUGCGAGUCCCGUACGGAACG [C31G U54G],0.6
5,GUUCCGUUGGCGUAAUGGUAACGCGUCUCCUUCCUAAGGAUAAGACUGCGGGUUCGAGUCCCAUACGGAACG [C31U G41U G63A],0.721
6,GUUCCGUUGGCGUAAUGGUAACGCGUCUCCGUUCAAAGGAGAAGACUGCGGGUUCGAGUCCCGUACGGAACG [C31G C33U U35A],≤ 0.5
7,GUUCCGUUGGCGUAAUGGUAACGCGUCUCCUUCCUAAGGAGAAGACUGCGGGUUCGAGUCCCGUGCGGAACG [C31U A65G],1.11
8,GUUCCGUUGGCGUAAUGGUAACGCGUCUCCUUCCUAAGGGGAAGACUCCGGGUUCGUGACCCGUACGGCACG [C31U A40G G48C A57U U59A A69C],≤ 0.5
9,GUUCCGUUGGCGUAAUGGUAACGCGUCUCCGUCCUAAGGAGAAGACUGCGGGUUGGAGUCCCGUGCGGAACG [C31G C55G A65G],≤ 0.5
10,GUUCCGUUGGCGUAAUGGUAACGCGUCUCCUUCCUAAGGAUAAGACUGCGGGUUCAAGUCCCGUACGGAACG [C31U G41U G56A],0.686
11,GUUCCGUUGGCGUAAUGGUAACGCGUCUCCGUUCUACGGAGAAGACUGCGGGUUCGAGUCCCGUACGGAACG [C31G C33U A37C],≤ 0.5
12,GUUCCGUUGGCGUAAUGGUAACGCGUCUCCGUCCUAAGGAGAAGAGUGCGGGUUCGACUCCCGUACGGAACG [C31G C46G G58C],0.928
13,GUUCCGUUGGCGUAAUGGUAACGCGUCUCCGCCCUAUGGAGAAGACUGCGGGUUCGAGUCCCGUACGGAACG [C31G U32C A37U],≤ 0.5
14,GUUCCGUUGGCGUAAUGGUAACGCGUCUCCUUUCUAAGGAGCAGACUGUGGGUUCGAGUCCCGUCCGGAACG [C31U C33U A42C C49U A65C],≤ 0.5
15,GUUCCGUUGGCGUAAUGGUAACGCGUCUCCGUCCUAAGGAGAAGACUGCGCGUUCGAGUCUCGUACGGAACG [C31G G51C C61U],≤ 0.5
16,GUUCCGUUGGCGUAAUGGUAACGCGUCUCCGUUCUAAGGCGAAGACUGCGGGUUCGAGUCCCGUACGGAACG [C31G C33U A40C],0.6
17,GUUCCGUUGGCGUAAUGGUAACGCGUCUCCUUCCUAAGGAGAAGACUGCGGGUUCGAGUCCCGUACGGACCG [C31U A70C],1.05
18,GUUCCGUUGGCGUAAUGGUAACGCGUCUCCGUCCUAAGGAGAAGACUGCGGGUUCGAGUCCGGUACGGAACG [C31G C62G],0.827
19,GUUCCGUUGGCGUAAUGGUAACGCGUCUCCUUCCUAGGGAGAAGCCUGCGGGUUCGAGUCCCGUACGGAACG [C31U A37G A45C],0.618
